Mcl-1 Bim block – inhibitors of Bim peptide binding to Mcl-1, primary screen, biochemical, bead-based flow cytometry, multiplex. Induced myeloid leukemia cell differentiation protein Mcl-1 (Homo sapiens), Q07820. Bim peptide-Mcl-1 binding. inhibition, % at 10 µM. actives 0.1% (n = 190,000); in the data active means inhibition above about 40%;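 further: 0% = no compound tracer wells and 100% = peptide blocker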
Mcl1 Noxa PPI – Mcl-1/Noxa binding inhibitors, primary screen, biochemical, TR-FRET, 1536-well; Induced myeloid leukemia cell differentiation protein Mcl-1 (Homo sapiens), Q07820; TR-FRET Mcl-1/Noxa peptide binding, 2 h; inhibition, % at 21.7 µM; actives 1.5% (n = 220,000); AID 1022, 2008;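 active means compounds that cut the protein-peptide binding signal by more than 50% relative to plate controls in a single-dose test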;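 further: His-tagged Mcl-1 with rhodamine Noxa BH3 peptide and terbium anti-His antibody; 0% = Mcl-1 plus Noxa peptide wells and 100% = peptide-only wells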
T cell HTS – modulators of CD8 T cell-vesicle binding, primary screen, mouse 2C CD8+ T cells, flow cytometry | 2C CD8+ T cell-vesicle binding; hits give low values | response (vesicle binding), % at 7 µM | actives 0.068% (n = 330,000) | AID 2052, 2009;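 active means response, share of CD8 T cells binding vesicles, and their 90th percentile fluorescence all below set limits, cut at about 80% in these data, passing the limit was not always enough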;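 further: values below 100% mean blocked vesicle binding to the CD8+ T cells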
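Assay system: 2C TCR transgenic mouse naive CD8+ T cells, MACS-purified | Read-out: CD8+ gate FL2 mean fluorescence as % of same-row positive control | Signal: High-throughput flow cytometry with anti-B7-1 and anti-CD8 staining | Timing: Binding step 1.5 h, 37 °C, antibody labelling 20 min, ice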
Pemphigus Ab inh – inhibitors of pemphigus antibody binding to DSG3, primary screen, biochemical, bead-based, flow cytometry, scFv-GFP | Desmoglein-3 (Homo sapiens), P32926 | DSG3-coupled beads, scFv-anti-DSG3-GFP binding; hits give low values | actives 0.48% (n = 310,000) | binding (percent of control), % at 10 µM | AID 588358, 2011;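 active means binding more than 3 SD below its plate's average and above zero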;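 further: hits lower antibody fragment binding to DSG3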
MCL1 BIM primary – inhibitors of MCL1 binding to BIM-BH3, primary screen, biochemical, fluorescence polarization; actives 0.68% (n = 320,000); AID 2057, 2009; GST-MCL1 / FITC-Bim-BH3 fluorescence polarization; inhibition, % at 10.9 µM;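 active means inhibition above the mean inhibition of all tested compounds plus 3 SD, set per campaign, cut at about 40% in these data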;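 further: 0% = DMSO wells and 100% = unlabeled Bim-BH3 peptide control; higher means more loss of mP so more displacement of Bim peptide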
Mcl1-Bid inh – Mcl-1/Bid binding inhibitors, primary screen, biochemical, TR-FRET, 1536-well; TR-FRET Mcl-1/Bid-Dy647 peptide binding; Induced myeloid leukemia cell differentiation protein Mcl-1 (Homo sapiens), Q07820; actives 0.97% (n = 220,000); inhibition, % at 21.7 µM;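 active means compounds that cut the binding signal by more than half at the single screening dose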;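 further: His-tagged Mcl-1 with europium anti-His antibody binding Bid BH3 peptide; 0% = Mcl-1 plus peptide wells and 100% = peptide-only wells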
* marks the source's active call; other numbers are inactive results; x = no result given. The list is not random: actives were taken first. Their share in the collection is about 2.3%.

SMILES	Mcl-1 Bim block	Mcl1 Noxa PPI	T cell HTS	Pemphigus Ab inh	MCL1 BIM primary	Mcl1-Bid inh
NC(=O)C1CCN(C(=O)c2ccc3nc(-c4ccccc4)c(-c4ccccc4)nc3c2)CC1	x	x	386	106	-2	x
Cc1ccc(S(=O)(=O)N2CCOCC2)cc1C(=O)NC1=NCCS1	x	x	340	x	x	x
CC(=O)c1ccc(OCC(O)CN2CCOCC2)cc1 (centres undefined)	-2	64*	341	104	-1	11
C[C@@H]1CN([C@H](C)CO)C(=O)CCCn2nncc2CO[C@H]1CN(C)Cc1ccc(O)cc1	x	x	x	31*	x	x
Cc1ccc(N2C(=O)c3cccc4c([N+](=O)[O-])ccc(c34)C2=O)c2cccnc12	x	32	140	99	19	4
COc1ccccc1C(=O)N=Nc1c(O)[nH]c2ccc([N+](=O)[O-])cc12	26	78*	x	108	x	-10
C[C@@H]1CN([C@@H](C)CO)C(=O)CCCn2nncc2CO[C@H]1CN(C)C(=O)NC1CCCCC1	x	x	x	104	x	x
Cc1ccc(NC(=O)c2cccc(N3C(=O)C4C5C=CC(C5)C4C3=O)c2)cc1C (centres undefined)	x	x	345	113	x	x
O=c1c2cc([N+](=O)[O-])ccc2sn1-c1ccccc1	x	x	x	66*	x	x
CCN(c1ccc(NC(=O)COC(=O)/C=C/c2cccs2)cc1)C(C)C	-1	84*	206	104	-6	-32
C[C@H](NC(=O)c1ccccc1)C(=O)N1CCN(c2ccccc2)CC1	x	x	715	93	4	x
CCN(CC)c1ccc(NC2=C(Cl)C(=O)c3ccccc3C2=O)cc1	-2	89*	700	108	11	7
CC(c1ccc2ccccc2c1)c1ccccc1C(=O)O (centres undefined)	x	x	x	105	x	x
